ChEMBL document CHEMBL1130199, “Differentiation between partial agonists and neutral 5-HT1B antagonists by chemical modulation of 3-[3-(N,N-dimethylamino)propyl]-4-hydroxy- N-[4-(pyridin-4-yl)phenyl]benzamide (GR-55562)” (J Med Chem, 1997)

Legend:
[1] = target: T1, 5-hydroxytryptamine receptor 1B (Homo sapiens, UniProt P28222); assay: Binding affinity for 5-hydroxytryptamine 1B receptor in C6-glial transfected cell type using [3H]GR-125743 as radioligand
Procedure, shortened: (§1)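 Radioligand binding on membranes from HeLa/HA7 cells (h5-HT1A), transfected Cos-7 cells (h5-HT1D) or C6-glia cells stably transfected with h5-HT1B. Values are mean or mean ± SD of 2–3 independent experiments, each in triplicate.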

[2] = target: T1, 5-hydroxytryptamine receptor 1B; assay: Binding affinity for 5-hydroxytryptamine 1B receptor in C6-glial transfected cell type using [3H]5-CT as radioligand; procedure, shortened: as §1
[3] = target: T1, 5-hydroxytryptamine receptor 1B; assay: Intrinsic activity for Antagonism of 5-hydroxytryptamine 1B receptor-mediated stimulation of [35S]GTP gamma S binding; assay type: functional
Procedure, shortened: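 [35S]GTPγS binding to C6-glia/h5-HT1B membranes (20–120 μg protein) in 20 mM Hepes pH 7.4 with 30 μM GDP, 100 mM NaCl, 3 mM MgCl2 and 0.2 mM ascorbate. Compound was incubated 30 min at 25 °C, then 500 pM [35S]GTPγS was added for 30 min. Emax is given as % of the response to 10 μM 5-HT, and EC50 is relative to each compound's own maximum. Mean ± SD of 2–4 experiments, each in triplicate.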

[4] = target: T2, 5-hydroxytryptamine receptor 1A (Homo sapiens, UniProt P08908); assay: Binding affinity for 5-hydroxytryptamine 1A receptor in HeLa transfected cell type using [3H]8-OH-DPAT as radioligand; procedure, shortened: as §1
T2 sequence (P08908 whole entry): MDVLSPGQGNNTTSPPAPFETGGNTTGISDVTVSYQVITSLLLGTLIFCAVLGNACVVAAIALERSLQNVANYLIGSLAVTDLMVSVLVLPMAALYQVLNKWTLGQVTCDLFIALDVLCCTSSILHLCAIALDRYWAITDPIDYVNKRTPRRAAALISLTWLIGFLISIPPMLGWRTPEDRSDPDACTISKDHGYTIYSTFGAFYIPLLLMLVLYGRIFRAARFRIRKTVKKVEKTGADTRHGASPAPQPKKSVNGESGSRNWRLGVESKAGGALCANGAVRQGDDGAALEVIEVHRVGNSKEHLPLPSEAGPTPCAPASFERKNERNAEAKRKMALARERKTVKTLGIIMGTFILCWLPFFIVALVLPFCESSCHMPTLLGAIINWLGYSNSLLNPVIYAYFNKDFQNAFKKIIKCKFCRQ

[5] = Determined KB value of the compound; assay type: functional
Procedure, shortened: (§2)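 Membranes of C6-glia cells stably expressing h5-HT1B were preincubated with zolmitriptan concentration series, with or without antagonist (1 μM or 10 μM), in 20 mM Hepes pH 7.4 containing 30 μM GDP, 100 mM NaCl, 3 mM MgCl2 and 0.2 mM ascorbic acid, 30 min at 25 °C. [35S]GTPγS (500 pM) was then added for 30 min. pA2 was derived from concentration ratios. Mean ± SD of 2–4 experiments, each in triplicate.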

[6] = Antagonism of the zolmitriptan-mediated response tested at 1 uM; assay type: functional; procedure, shortened: as §2
[7] = target: 5-hydroxytryptamine receptor 1D (Homo sapiens, UniProt P28221); assay: Binding affinity for 5-hydroxytryptamine 1D receptor in Cos-7 transfected cell type using [3H]5-CT as radioligand; procedure, shortened: as §1
[8] = Antagonism of the zolmitriptan-mediated response tested at 10 uM; assay type: functional; procedure, shortened: as §2

5-hydroxytryptamine receptor 1D, sequence (P28221 whole entry): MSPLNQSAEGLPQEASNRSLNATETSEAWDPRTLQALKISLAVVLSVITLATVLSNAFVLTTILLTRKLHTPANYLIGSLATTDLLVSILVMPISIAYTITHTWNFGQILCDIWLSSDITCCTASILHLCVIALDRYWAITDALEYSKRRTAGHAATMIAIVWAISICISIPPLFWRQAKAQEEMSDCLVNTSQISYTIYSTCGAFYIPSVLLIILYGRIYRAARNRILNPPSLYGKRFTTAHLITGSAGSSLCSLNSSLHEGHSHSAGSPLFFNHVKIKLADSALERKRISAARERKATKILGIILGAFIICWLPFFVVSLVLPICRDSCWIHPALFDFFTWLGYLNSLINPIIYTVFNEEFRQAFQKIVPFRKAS
T1 sequence (P28222 whole entry): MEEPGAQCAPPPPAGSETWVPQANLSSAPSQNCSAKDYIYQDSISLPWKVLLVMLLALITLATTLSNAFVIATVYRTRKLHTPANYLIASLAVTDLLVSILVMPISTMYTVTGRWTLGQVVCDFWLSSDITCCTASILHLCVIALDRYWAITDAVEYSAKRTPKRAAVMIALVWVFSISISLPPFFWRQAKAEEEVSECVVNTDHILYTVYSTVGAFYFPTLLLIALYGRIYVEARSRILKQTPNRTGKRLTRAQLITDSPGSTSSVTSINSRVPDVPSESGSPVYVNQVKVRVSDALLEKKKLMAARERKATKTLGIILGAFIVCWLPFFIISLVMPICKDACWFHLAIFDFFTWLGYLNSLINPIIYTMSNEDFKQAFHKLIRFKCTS

| Compound | Ki [1] [nM] | Ki [2] [nM] | Activity [3] | Ki [4] [nM] | Kb [5] [nM] | EC50 [6] [nM] | Ki [7] [nM] | EC50 [8] [nM] |
| --- | --- | --- | --- | --- | --- | --- | --- | --- |
| CN(C)CCCc1cc(C(=O)Nc2ccc(-c3ccncc3)cc2)ccc1O [GR-55562] | 14 | 12.1 | -3.7 | 842 | 21.3 | 3000 | 700 |  |
| COc1ccc(C(=O)Nc2ccc(-c3ccncc3)cc2)cc1C=CCN(C)C | 6.1 | 19 | 2.3 | 633 | 19.4 | 3300 | 169 |  |
| COc1ccc(C(=O)Nc2ccc(-c3ccncc3)cc2)cc1CCCN(C)C | 15.4 | 70.1 | 4 | > 1000 | 22.7 | 2850 | 540 |  |
| COc1ccc(C(=O)Nc2ccc(-c3ccncc3)cc2)cc1/C=C/CN(C)C | 18.8 | 13.6 | 23 | > 1000 |  |  | 560 | 4300 |
| COc1ccc(C(=O)Nc2ccc(-c3ccncc3)cc2)cc1C#CCN(C)C | 22.3 | 16.2 | 32.3 | > 1000 |  |  | 1200 | 837 |
